High-throughput results as filed in PubChem.
b-catenin transl = modulators of beta-catenin nuclear translocation. HeLa beta-catenin nuclear translocation, immunofluorescence imaging. nuclear translocation activity, % at 5 µM. actives 0.3% (n = 190,000). AID 1665;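 active = nuclear translocation activity above 50% at 5 µM, with a well cell count of 50 or more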;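 also: per-cell ratio of nuclear to cytoplasmic median beta-catenin stain intensity; plate controls were DMSO negative control for no effect and GSK-3 inhibitor IX positive control for full effect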
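System: HeLa cells, endogenous beta-catenin; compound dosing: 5 µM primary single dose, 0.1% DMSO, 0.02–20 µM confirmation series; incubation: 24 h compound exposure at 37°C, 5% CO2; signal: beta-catenin immunofluorescence imaging with DAPI; evaluation: % activation, nuclear-to-cytoplasmic median beta-catenin signal ratio per cell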
HSV replic up = HSV replication enhancement | actives 0.005% (n = 220,000) | HSV replication augmentation in cells, fold increase | maximum fold increase; in the data active = maximum fold increase above about 1.5; tested in PC3 cells
L major viab = inhibitors of Leishmania major promastigote growth. inhibition, % at 10 µM. Leishmania major promastigotes, resazurin fluorescence viability. actives 9% (n = 200,000); in the data active = inhibition above about 50%;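 also: promastigotes grown with compound for 44 hours at 28 °C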
Dynein transport = dynein cargo transport inhibition | z-score, hits read low | actives 0.47% (n = 220,000) | 3617.4 mouse cells, GR-EGFP nuclear translocation imaging; test concentration mostly 20 µM; stimulated with dexamethasone, 1 µM; hits give low values;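 active = plate z-score of nuclear minus cytoplasmic receptor signal below a set negative limit, without overly bright fluorescence or cell loss, cut at about -3.5 in these data, passing the limit was not always enough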;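 also: z-score of nuclear minus cytoplasmic ring GR-EGFP intensity difference per well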
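medium = tetracycline-free induction medium containing charcoal-stripped FBS | probe or stimulus = dexamethasone, 1.0 µM final | timing = 48 h induction, then 1 h compound, then 30 min agonist, 37 °C | detection = automated 10x imaging of fixed Hoechst-stained cells | read-out basis = nuclear versus cytoplasmic GR-EGFP signal, averaged per well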
MT stabilize HCS = stabilizes microtubules in HeLa cells. HeLa tubulin immunostaining HCS, 24 h; share of cells brighter than vehicle mean+2SD. % tubulin-high responders, % at 10 µM. actives 0.83% (n = 200,000);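 active = plate Z-score above 3 for both tubulin-high and condensed-nucleus cell shares, with cell loss under 80%, at 10 µM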;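 also: anti alpha tubulin signal scored within the nucleus-defined area of each cell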
* hit, by the source's call; i = inactive; ? = inconclusive; . = no result shown. Sampled rows, rich in hits. Any-hit rate of the full collection: about 8.9%.

SMILES | b-catenin transl | HSV replic up | L major viab | Dynein transport | MT stabilize HCS
COc1ccccc1NS(=O)(=O)c1ccc2oc(SCc3ccc(C#N)cc3)nc2c1 | -1 | i | 22 | 0.22 | 2
CCN1CCN(c2cc(C)c3cc(NC(=O)c4cncc(Br)c4)ccc3n2)CC1 | 0 | . | 100* | 2.6 | 6
COc1ccc(/C=N/Nc2ccc([N+](=O)[O-])cc2)cc1Cn1cc([N+](=O)[O-])cn1 | 51* | i | -3 | -0.067 | 9
CCOc1ccc(CN2CCN(CC3=Cc4cccc(OC)c4OC3)CC2CCO)cc1 (stereo not given) | 1 | i | 78* | -0.013 | 3
CCn1cc([N+](=O)[O-])c(C(=O)Nc2ccc3c(c2)OCCO3)n1 | -2 | i | 1 | -0.57 | 2
COc1ccccc1NC(=O)c1nc[nH]c1C(=O)Nc1ccccc1OC | 6 | i | -4 | -1.7 | 31*
CCOC(=O)CSc1ccc(C(=O)N2CCN(C)CC2)cc1[N+](=O)[O-] | 1 | i | -5 | -1.2 | .
CC(=O)c1sc2nc(CSc3nnnn3-c3ccccc3)[nH]c(=O)c2c1C | 1 | ? | 4 | 0.04 | 2
O=C(CSc1nc2ccccc2c(=O)n1Cc1ccco1)N1CCCCCC1 | 4 | i | 79* | 2.9 | 5
O=C(NCc1ccc(F)cc1)c1ccc(S(=O)(=O)Nc2cccc(C(F)(F)F)c2)cc1 | -1 | i | 66* | 0.77 | 2
CC1CC(C)CN(c2ncnc3c2cnn3Cc2ccc(Cl)cc2)C1 (stereo not given) | . | i | 9 | 1.2 | 6
O=C(NC(=S)Nc1ccccc1N1CCCCC1)c1cccs1 | 0 | i | 91* | -0.2 | 1
CCOc1ccccc1NC(=O)c1cccc(NC(=O)c2ccco2)c1 | 72* | i | 100* | -0.37 | 41*
Cc1c(C(=O)N(C)C)sc2nc(-c3ccccn3)[nH]c(=O)c12 | . | i | 30 | -0.035 | 2
CCOc1ccccc1NC(=O)c1cc(C(=O)c2cc(OC)ccc2O)coc1=N | 0 | ? | 10 | -0.8 | 8
Cc1ccc(S(=O)(=O)NNC(=O)c2cc3cc4ccccc4nc3s2)cc1 | . | i | 92* | 0.17 | 1
COc1ccc2oc(=Nc3cc(F)ccc3F)c(C(N)=O)cc2c1 | . | i | 59* | 1.3 | 15
Cc1ccc(-c2[nH]c3ccccc3c2SCCNC(=O)c2ccc(S(=O)(=O)N3CCOCC3)cc2)cc1 | 0 | i | 99* | 0.19 | 3
CC(=O)c1ccc(OCC(O)CN2CCC(C)CC2)cc1 (stereo not given) | 0 | i | 88* | 1.1 | 9
Clc1cccc(-c2nc(NCCN3CCOCC3)c3ccccc3n2)c1 | -1 | i | 75* | -0.32 | 3
O=C(Nc1ccccn1)c1ccc2c(c1)OCCO2 | -1 | i | 0 | 0.92 | 4
O=c1[nH]c(-c2cccnc2)nc2ccccc12 | 0 | i | 0 | -0.69 | 4
N#Cc1cccc(C(c2nnnn2C2CCCC2)N2CCCCCC2)c1 (stereo not given) | 0 | i | 18 | 1.5 | 3
CC(C)CNC(=O)C(=O)NN=C1CCCCCC1 | -2 | i | -11 | -0.86 | 3
CCOC(=O)N1CCC(NCCNC(=O)c2ccccc2Cl)CC1 | -5 | i | 84* | -0.41 | 1
SMILES | b-catenin transl | HSV replic up | L major viab | Dynein transport | MT stabilize HCS
CC1CCCC(C)N1C(=O)COC(=O)C(Cc1ccccc1)NC(=O)c1cccs1 (stereo not given) | 1 | i | 1 | -1.3 | 2
O=C(Nc1cn(-c2ccccc2)nc1-c1ccc(F)cc1)c1ccccc1 | -1 | i | -3 | -0.9 | 5
C=CCc1c(C)nc(SC)nc1Nc1ccc(C(=O)O)cc1 | 0 | i | -3 | -0.37 | 3
O=C(Cn1nc(-c2ccccc2)ccc1=O)Nc1ccc(N2CCN(C(=O)c3ccccc3)CC2)cc1 | 0 | i | 31 | 0.055 | 3
CCc1ccccc1NC(=S)NCc1cccn1C | 0 | i | 47 | -0.14 | 2
Cc1ccc2[nH]c(=O)c3cc(C(=O)N(CCCOC(C)C)Cc4ccco4)sc3c2c1 | . | i | 75* | 0.75 | 5
CN(Cc1ccccc1)CC(O)COc1ccc(CNCc2ccc(Cl)s2)cc1 (stereo not given) | -2 | i | 98* | 1.1 | 6
C/C=C/C(=O)OCC(=O)Nc1c(Cl)cccc1Cl | -6 | i | -3 | 0.22 | 2
CC(=O)Oc1c(/C=C(\C#N)C(N)=O)[nH]c2ccccc12 | . | i | 96* | -0.77 | 5
COC(=O)C1=C(C)Nc2nc3ccccc3n2C1c1ccccc1F (stereo not given) | 1 | i | . | -0.92 | .
O=C(c1ccc2c(=O)n3c(nc2c1)CCCCC3)N1CCN(C(c2ccccc2)c2ccccc2)CC1 | -2 | i | 40 | 1.3 | 1
Cc1ccc(NC(=S)N(Cc2cccs2)Cc2cc3cc(C)cc(C)c3[nH]c2=O)cc1 | 0 | i | 95* | 0.6 | 2
O=C(C[N+]1(CC#Cc2ccccc2)CCCCC1)c1ccc(Cl)cc1 | -2 | i | 52* | -0.62 | 2
CCOC(=O)C1(Cc2cccc(OC)c2)CCN(Cc2cnc(SC)nc2)CC1 | 2 | i | 82* | -0.58 | 4
Cc1cccc(N(CC(=O)Nc2ccccc2-c2ccccc2)S(=O)(=O)c2ccccc2)c1C | 5 | i | 50* | 1.3 | 4
COc1ccc(-n2ncc(S(=O)(=O)c3ccccc3)c2-c2ccc(Cl)cc2)cc1 | -3 | i | 99* | -0.72 | 3
O=C1CCCC2=C1C(O)(C(F)(F)F)C(=O)N2Cc1ccccc1 (stereo not given) | -2 | i | 61* | -0.29 | 4
CCC1CCCCN1Cc1nc2c(c(=O)n(C)c(=O)n2C)n1CCC(C)C (stereo not given) | 1 | i | 35 | 0.3 | 2
O=C(Cc1ccc(Cl)cc1)N/N=C/c1c(Cl)cccc1Cl | 0 | i | 72* | 1.9 | 4
COc1cccc(NC(=O)c2ccc(NCCCN3CCC(C)CC3)c([N+](=O)[O-])c2)c1 | 0 | i | 21 | 0.34 | 2
CCOc1ncccc1C(=O)OCc1ccc(C(=O)OC)cc1 | 68* | i | -1 | -0.17 | 18*
COc1ccc(Cn2nnnc2C(c2cccs2)N2CCCCCC2)cc1 (stereo not given) | 0 | i | 57* | -0.38 | 3
COc1ccccc1NC(=O)/C=C1\SCC(=O)N1C | -2 | i | 100* | 1.5 | 2
COc1cccc(C(=O)C2CCCN(Cc3cn(C)nc3-c3ccccc3)C2)c1 (stereo not given) | -1 | i | 7 | 1.2 | 5
Cc1cc(=O)oc2ccc(OCC(=O)N3CCC(C)CC3)cc12 | 0 | i | 9 | -0.48 | 3
C/C(=N\NC(=O)COc1ccccc1[N+](=O)[O-])c1cccs1 | 1 | i | -1 | 0.62 | 1
O=C(NCc1ccccc1Cl)C1CCN(S(=O)(=O)c2ccc(F)cc2)CC1 | -1 | i | 1 | -0.2 | 3
COc1cc(C(=O)O/N=C(\N)c2ccc([N+](=O)[O-])cc2)cc(OC)c1OC | . | i | 56* | 0.26 | 6
Cc1ccc(OCCNC(=O)C2CCCCC2)cc1 | 7 | i | 4 | -0.025 | 4
CCCNC(=O)c1ccc(CN2CCc3ccccc3C2)cc1 | -6 | i | 56* | -1.1 | 2
